“Also recorded” adds a separate entry of the source. Like-named read-outs stand apart in the source and are kept apart here.
Experiments:
[1] = molecular target: T1, purine nucleoside phosphorylase (PNP) (Homo sapiens, UniProt P00491); test: Incubations of 1,N^6-ε-dA and dIno with purified human PNP; format: biochemical; details: dIno versus 1,N^6-ε-dA
T1 sequence (P00491 1-289): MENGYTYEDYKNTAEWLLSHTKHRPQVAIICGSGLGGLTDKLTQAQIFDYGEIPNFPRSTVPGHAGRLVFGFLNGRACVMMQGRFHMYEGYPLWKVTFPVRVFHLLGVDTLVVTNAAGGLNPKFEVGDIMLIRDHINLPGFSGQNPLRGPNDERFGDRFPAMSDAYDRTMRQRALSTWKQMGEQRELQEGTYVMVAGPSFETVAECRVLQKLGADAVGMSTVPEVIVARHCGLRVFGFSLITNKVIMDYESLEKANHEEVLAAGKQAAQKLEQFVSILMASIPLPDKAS

Oxidation = format: in vitro ADME, rat; details: for enzymatic oxidation in rat liver cytosol: result in words
Method in brief: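 Rat liver cytosol (5 mg/mL) with varied base-adduct concentrations and 0.4% DMSO, prewarmed 5 min at 37 °C, then started with substrate. Etheno-guanine bases: 0.1 M NaOH stocks, 0.8 M potassium phosphate pH 7.6, extracts in 0.1 M NaOH, HPLC-UV at 285 nm. Heptanone base: DMSO stock, room-temperature setup, UV at 300 nm. Km and vmax came from nonlinear one-site binding fits.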

[2] = Glycolytic cleavage of 2′-deoxynucleoside adducts in rat liver cytosol; format: in vitro ADME; details: result in words
Method in brief: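 Reactions (ice-prepared) contained 5 mg/mL rat liver cytosol, varied adduct concentrations, 0.4% DMSO and 0.1 M potassium phosphate pH 7.4. One etheno-deoxyadenosine adduct was also run in 0.1 M Tris-HCl pH 7.4 without inorganic phosphate. After 5 min at 37 °C, substrate was added to start. Ice-cold methanol stopped reactions; samples were centrifuged at 200000g for 30 min. Supernatants went to reversed-phase HPLC-UV for base formation.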

[3] = molecular target: T2, xanthine oxidoreductase (XOR) (Rattus norvegicus, UniProt P22985); test: Effect of XOR and AO inhibitors on 1,N^2-ε-Gua oxidation in rat liver cytosol; format: biochemical; details: result in words
T2 sequence (P22985 whole entry): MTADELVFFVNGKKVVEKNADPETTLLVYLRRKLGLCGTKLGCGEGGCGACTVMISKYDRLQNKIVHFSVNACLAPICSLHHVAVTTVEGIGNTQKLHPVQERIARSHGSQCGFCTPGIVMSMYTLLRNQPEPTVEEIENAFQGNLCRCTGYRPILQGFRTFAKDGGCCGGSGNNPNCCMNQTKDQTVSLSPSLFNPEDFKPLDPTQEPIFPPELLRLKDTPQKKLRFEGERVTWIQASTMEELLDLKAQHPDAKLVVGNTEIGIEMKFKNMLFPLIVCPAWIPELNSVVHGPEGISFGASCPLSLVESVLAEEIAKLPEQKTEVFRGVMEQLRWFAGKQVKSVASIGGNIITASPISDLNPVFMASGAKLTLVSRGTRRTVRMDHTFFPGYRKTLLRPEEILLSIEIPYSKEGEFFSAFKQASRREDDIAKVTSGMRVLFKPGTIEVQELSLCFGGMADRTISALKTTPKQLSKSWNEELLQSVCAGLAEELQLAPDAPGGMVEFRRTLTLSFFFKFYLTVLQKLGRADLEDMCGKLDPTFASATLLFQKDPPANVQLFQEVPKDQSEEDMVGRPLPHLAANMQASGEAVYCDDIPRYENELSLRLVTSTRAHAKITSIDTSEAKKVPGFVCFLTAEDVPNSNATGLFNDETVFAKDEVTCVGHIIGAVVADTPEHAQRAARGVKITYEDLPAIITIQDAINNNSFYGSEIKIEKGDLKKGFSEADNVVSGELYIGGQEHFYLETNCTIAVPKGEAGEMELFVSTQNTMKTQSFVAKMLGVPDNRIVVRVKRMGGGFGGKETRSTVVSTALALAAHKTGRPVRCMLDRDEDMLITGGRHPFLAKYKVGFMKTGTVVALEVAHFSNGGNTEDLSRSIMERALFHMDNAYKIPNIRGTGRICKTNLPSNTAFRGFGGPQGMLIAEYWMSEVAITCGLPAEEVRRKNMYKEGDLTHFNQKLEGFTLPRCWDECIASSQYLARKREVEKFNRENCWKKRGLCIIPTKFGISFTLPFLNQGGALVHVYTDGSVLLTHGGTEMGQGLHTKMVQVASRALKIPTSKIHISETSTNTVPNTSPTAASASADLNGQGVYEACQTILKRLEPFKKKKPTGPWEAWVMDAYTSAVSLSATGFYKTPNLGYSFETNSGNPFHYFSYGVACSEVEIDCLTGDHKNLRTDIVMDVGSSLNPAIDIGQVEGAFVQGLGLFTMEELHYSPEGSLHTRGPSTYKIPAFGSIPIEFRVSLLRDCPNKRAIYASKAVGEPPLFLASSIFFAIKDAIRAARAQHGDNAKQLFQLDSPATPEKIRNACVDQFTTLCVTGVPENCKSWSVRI
Method in brief: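 Rat liver cytosol (5 mg/mL final) in 0.8 M potassium phosphate (pH 7.6) with 0.4% DMSO. Substrate stock was in 0.1 M NaOH; 84 μM substrate was used with increasing inhibitor concentrations. Mixes were prepared on ice, equilibrated 5 min at 37 °C, and started by adding substrate. Extracts were taken up in 0.1 M NaOH for reversed-phase HPLC-UV (285 nm). IC50 was fitted by nonlinear regression (one-site competition).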

[4] = molecular target: T2, xanthine oxidoreductase (XOR); format: biochemical; details: co-incubation in rat liver cytosol, result in words
Method in brief: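 Rat liver cytosol (5 mg/mL final) in 0.1 M potassium phosphate (pH 7.4) with 0.4% DMSO, co-incubated with inhibitors. Substrate stock was in DMSO, and mixes were prepared at room temperature. Reactions were equilibrated 5 min at 37 °C and started by adding substrate. Extracts were dissolved in methanol for C18 HPLC (formic acid water/methanol gradient) with UV at 300 nm.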

[5] = molecular target: Bovine XO from buttermilk (Bos taurus, UniProt P80457); test: Oxidation of 1,N^2-ε-Gua with purified XO; format: biochemical; details: for oxidation by purified bovine XO: result in words
Chain of Bovine XO from buttermilk (P80457 whole entry): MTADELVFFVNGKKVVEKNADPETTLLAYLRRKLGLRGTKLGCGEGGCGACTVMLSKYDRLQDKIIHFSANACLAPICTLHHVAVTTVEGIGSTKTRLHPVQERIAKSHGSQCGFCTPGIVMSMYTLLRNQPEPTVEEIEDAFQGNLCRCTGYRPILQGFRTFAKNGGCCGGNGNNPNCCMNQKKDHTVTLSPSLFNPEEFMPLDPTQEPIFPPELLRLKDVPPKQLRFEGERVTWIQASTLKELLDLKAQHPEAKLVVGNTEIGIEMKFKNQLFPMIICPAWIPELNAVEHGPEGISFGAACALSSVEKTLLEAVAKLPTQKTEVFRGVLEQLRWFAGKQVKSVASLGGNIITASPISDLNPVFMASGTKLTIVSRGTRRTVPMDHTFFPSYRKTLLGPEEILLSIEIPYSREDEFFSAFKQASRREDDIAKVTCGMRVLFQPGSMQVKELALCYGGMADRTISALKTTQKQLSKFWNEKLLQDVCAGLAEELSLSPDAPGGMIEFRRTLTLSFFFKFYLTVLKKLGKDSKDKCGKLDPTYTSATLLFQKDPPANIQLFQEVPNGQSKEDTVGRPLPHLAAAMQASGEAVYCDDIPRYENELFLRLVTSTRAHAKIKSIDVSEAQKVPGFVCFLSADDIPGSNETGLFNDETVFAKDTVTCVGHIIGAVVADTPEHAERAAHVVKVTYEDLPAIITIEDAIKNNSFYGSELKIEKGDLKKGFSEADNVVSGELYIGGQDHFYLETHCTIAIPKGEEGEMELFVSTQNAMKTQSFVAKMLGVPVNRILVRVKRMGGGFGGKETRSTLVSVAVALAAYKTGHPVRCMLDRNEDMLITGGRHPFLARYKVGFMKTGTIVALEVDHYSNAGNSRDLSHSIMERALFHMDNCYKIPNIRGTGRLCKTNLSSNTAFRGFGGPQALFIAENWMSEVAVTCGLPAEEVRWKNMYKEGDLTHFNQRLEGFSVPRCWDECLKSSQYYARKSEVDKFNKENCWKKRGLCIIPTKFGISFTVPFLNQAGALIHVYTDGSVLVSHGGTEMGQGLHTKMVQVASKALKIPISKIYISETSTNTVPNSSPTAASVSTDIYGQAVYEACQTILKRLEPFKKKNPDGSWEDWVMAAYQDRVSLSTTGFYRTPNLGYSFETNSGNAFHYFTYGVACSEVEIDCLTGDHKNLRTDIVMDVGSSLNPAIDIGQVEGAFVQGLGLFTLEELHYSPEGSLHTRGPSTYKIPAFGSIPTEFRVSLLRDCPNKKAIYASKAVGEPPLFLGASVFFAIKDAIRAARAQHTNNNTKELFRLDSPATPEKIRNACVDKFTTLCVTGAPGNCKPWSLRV

[6] = oxidation in rat liver cytosol; cited from earlier work

## OC[C@H]1O[C@@H](n2cnc3c(O)ncnc32)C[C@@H]1O [dIno, 2′-deoxyinosine]
[1]
  efficiency of turnover relative to 1,N^6-ε-dA: approximately 57 fold

## 3,N^4-ethenocytosine [3,N^4-ε-Cyt]
Oxidation
  enzymatic oxidation in rat liver cytosol: neither was found to be oxidized

## 1,N^6-ethenoadenine [1,N^6-ε-Ade]
Oxidation
  enzymatic oxidation in rat liver cytosol: neither was found to be oxidized

## OC[C@H]1O[C@@H](n2cnc3c2ncn2ccnc32)[C@H](O)[C@@H]1O [1,N^6-ε-adenosine]
[2]
  glycolytic cleavage in rat liver cytosol: Identical observations

## 7-(2-oxoheptyl)-1,N^2-ethenoguanine [heptanone-1,N^2-ε-Gua]
Oxidation
  enzymatic oxidation in rat liver cytosol: substrates for enzymatic oxidation

## Oc1ncnc2[nH]ncc12 [allopurinol]
[3]
  inhibition of 1,N^2-ε-Gua metabolite production: inhibited; also recorded: complete inhibition
[4]
  inhibition of heptanone-1,N^2-ε-Gua oxidation: inhibited oxidation

## O=c1c2[nH]cnc2nc2n1CCCN2 [PGua, 1,N^2-propanoguanine]
Oxidation
  enzymatic oxidation in rat liver cytosol: not oxidized

## O=c1c2[nH]cnc2nc2[nH]ccn12 [1,N^2-ε-Gua, 1,N^2-ethenoguanine]
Oxidation; oxidation in rat liver cytosol, unit of the text
  vmax: 105 pmol/min/mg
Oxidation; oxidation of substrate in rat liver cytosol, unit of Table 1
  vmax: 105000 pmol/min/mg
Oxidation; rat, rat liver cytosol, pH 7.6
  Km: 84 µM
Oxidation
  enzymatic oxidation in rat liver cytosol: substrates for enzymatic oxidation
[5]; consumption of 1,N^2-ε-Gua by XOR purified from bovine milk, Figure 3 legend
  vmax: 10.1 μmol min^−1 (mg of XOR)^−1
[5]; consumption of 1,N^2-ε-Gua by purified bovine XO
  vmax: 10.1 μmol min^−1 (mg of XO)^−1
[5]
  oxidation by purified bovine XO: readily consumed

## O=c1ccn2c(=O)c3[nH]cnc3nc2[nH]1 [6-oxo-M1G]
[6]
  Km: 210 µM
  vmax: 257 nmol/min/mg

## O=c1nc2[nH]ccn2c2nc[nH]c12 [N^2,3-ε-Gua, N^2,3-ethenoguanine]
Oxidation
  enzymatic oxidation in rat liver cytosol: did not result in oxidative metabolism
[5]
  oxidation by purified bovine XO: did not result in oxidative metabolism
